Test results published in ChEMBL document CHEMBL4011621, “A Novel Series of Highly Potent Small Molecule Inhibitors of Rhinovirus Replication” (J Med Chem, 2017).

Key:
[1] = test system: rhinovirus B14; test: Antiviral activity against Human rhinovirus B14 infected in human H1HeLa cells assessed as protection against virus induced cytopathic effect after 3 days by MTT assay; assay type: functional, cell-based; settings: Rhinovirus B, H1-HeLa, 72 h
[2] = test system: rhinovirus A21; test: Antiviral activity against Human rhinovirus A21 infected in human H1HeLa cells assessed as protection against virus induced cytopathic effect after 3 days by MTT assay; assay type: functional, cell-based; settings: Rhinovirus A, H1-HeLa, 72 h
Summary of the method: (§1)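 CPE-reduction assay in H1HeLa cells plated 2 d before. Equal volumes of virus and compound were added and held at 33 °C for 3 d under CO2. Supernatant was removed, then MTT was added for 1 h at 37 °C. Formazan was dissolved and read at 540 nm against a 690 nm reference. Survival was scaled between uninfected untreated wells (100%) and virus-only wells (0%); mean ± SD, three experiments.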

[3] = Cytotoxicity against human H1HeLa cells assessed as decrease in cell viability after 3 days by MTT assay; assay type: cell-based, H1-HeLa
[4] = Antiviral activity against Human rhinovirus A71 infected in human H1HeLa cells assessed as protection against virus induced cytopathic effect after 3 days by MTT assay; assay type: functional, cell-based; settings: Rhinovirus A, H1-HeLa, 72 h; summary of the method: as §1
[5] = Selectivity index, ratio of CC50 for human H1HeLa cells to EC50 for Human rhinovirus B14 infected in human H1HeLa cells; assay type: toxicity, cell-based; settings: read-out: Ratio CC50/EC50
Summary of the method: (§2)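 H1HeLa cells plated 2 d ahead; virus plus compound (equal volumes) incubated 33 °C, 3 d, CO2. MTT 1 h at 37 °C, A540/A690. Survival scaled between uninfected untreated (100%) and virus-only (0%) wells to give EC50. CC50 = 50% cell death by MTT in H1HeLa. SI = CC50/EC50; at least three independent experiments.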

[6] = Selectivity index, ratio of CC50 for human H1HeLa cells to EC50 for Human rhinovirus A21 infected in human H1HeLa cells; assay type: toxicity, cell-based; settings: read-out: Ratio CC50/EC50; summary of the method: as §2
[7] = Selectivity index, ratio of CC50 for human H1HeLa cells to EC50 for Human rhinovirus A71 infected in human H1HeLa cells; assay type: toxicity, cell-based; settings: read-out: Ratio CC50/EC50; summary of the method: as §2
[8] = test system: Poliovirus 3; test: Antiviral activity against Human poliovirus 3 infected in human HeLa cells assessed as protection against virus induced cytopathic effect after 2 days by MTT assay; assay type: functional, cell-based; settings: Enterovirus C, 48 h
Summary of the method: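 HeLa cells; MTT-based CPE reduction. Virus and compound added in equal volumes, incubated 37 °C for 2 d in CO2. Supernatant removed, MTT 1 h at 37 °C, formazan dissolved, absorbance 540 nm (690 nm reference). Uninfected untreated wells = 100% survival, virus-only = 0%. EC50 = 50% inhibition; means ± SD, three experiments.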

[9] = Cytotoxicity aganist human HeLa cells assessed as decrease in cell viability after 2 days by MTT assay; assay type: cell-based
[10] = Selectivity index, ratio of CC50 for human HeLa cells to EC50 for human poliovirus 3 infected in human HeLa cells; assay type: toxicity, cell-based; settings: read-out: Ratio CC50/EC50
Summary of the method: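 SI = CC50/EC50 in HeLa cells. CC50 = 50% cell death by MTT. EC50 = 50% inhibition of PV3 CPE by MTT after 2 d at 37 °C, survival scaled to uninfected (100%) and virus-only (0%) wells. At least three independent experiments.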

[11] = Cytotoxicity against human HeLa Rh cells assessed as decrease in cell viability after 3 days by MTT assay; assay type: cell-based
[12] = test system: rhinovirus B14; test: Antiviral activity against Human rhinovirus B14 harboring VP1 A150V/E276K double mutant infected in human HeLa Rh cells assessed as protection against virus induced cytopathic effect after 3 days by MTT assay; assay type: functional, cell-based
[13] = test system: rhinovirus B14; test: Antiviral activity against Human rhinovirus B14 harboring VP1 C199Y mutant infected in human HeLa Rh cells assessed as protection against virus induced cytopathic effect after 3 days by MTT assay; assay type: functional, cell-based

Row | SMILES | EC50 [1] [nM] | EC50 [2] [nM] | CC50 at 72 h [3] [nM] | EC50 [4] [nM] | selectivity ratio [5] | selectivity ratio [6] | selectivity ratio [7] | EC50 [8] [nM] | CC50 at 48 h [9] [nM] | selectivity ratio [10] | CC50 at 72 h [11] [nM] | EC50 [12] [nM] | EC50 [13] [nM]
1 | CNC(=O)c1cc(Oc2ccc3c(C)c(C(=O)OC(C)C)n(C)c3c2)ccn1 | 1900 | 130 | 11200 | 60 | 5.9 | 86 | 190 | 71 | 8500 | 120 | – | – | –
2 | CNC(=O)c1cc(Oc2ccc3c(C)c(C(=O)OC)sc3c2)ccn1 | 2000 | 250 | 10800 | 1600 | 5.4 | 43 | 6.8 | 87 | 15700 | 180 | – | – | –
3 | CCOC(=O)c1cc2ccc(Oc3ccccc3)cc2s1 | 68600 | 51100 | > 100000 | 2800 | > 1.5 | > 2 | > 36 | > 90100 | 90100 | – | – | – | –
4 | CNC(=O)c1cc(Oc2ccc3c(C)c(C(=O)OC(C)C)[nH]c3c2)ccn1 | > 14600 | 2500 | 14600 | 1900 | – | 5.8 | 7.7 | 72 | 8400 | 120 | – | – | –
5 | CCOC(=O)c1cc2cc(Oc3ccnc(C(=O)NC)c3)ccc2cc1O | > 100000 | 410 | > 100000 | 290 | – | > 240 | > 340 | 180 | > 100000 | > 560 | – | – | –
6 | CCOC(=O)c1sc2cc(Oc3ccnc(C(=O)NC)c3)ccc2c1CC | 13500 | 210 | 35200 | 1300 | 2.6 | 170 | 27 | > 16700 | 16700 | – | – | – | –
7 | CCOC(=O)c1cc2ccc(Oc3ccnc(C(=O)NC)c3)c(Cl)c2s1 | 12400 | 7700 | > 100000 | 200 | > 8.1 | > 13 | > 500 | 58700 | > 100000 | > 1.7 | – | – | –
8 | CCOC(=O)c1sc2cc(Oc3ccnc(C(=O)NC)c3)ccc2c1C | 1700 | 290 | 50900 | 340 | 30 | 180 | 150 | 93 | > 100000 | > 1100 | – | – | –
9 | CCCOC(=O)c1sc2cc(Oc3ccnc(C(=O)NC)c3)ccc2c1C | 2900 | 330 | 37400 | 64 | 13 | 110 | 580 | 710 | 57100 | 80 | – | – | –
10 | CNC(=O)c1cc(Oc2ccc3cc(C(=O)OC(C)C)n(C)c3c2)ccn1 | 820 | 64 | 10300 | 7.1 | 13 | 160 | 1500 | 9100 | 46100 | 5.1 | – | – | –
11 | CCOC(=O)c1sc2cc(Oc3ccnc(C(=O)NC)c3)ccc2c1C#N | 82500 | 20700 | > 100000 | 540 | > 1.2 | > 4.8 | > 190 | 55400 | > 100000 | > 1.8 | – | – | –
12 | COc1ccc(OCc2ccc(COc3c(Cl)cccc3Cl)cc2)c(Cl)c1 | > 100000 | 2000 | > 100000 | 250 | – | > 50 | > 400 | 80 | 16000 | 200 | – | – | –
13 | CCOc1noc2cc(OCCC3CCN(c4ccc(C)nn4)CC3)ccc12 [VAPENDAVIR] | – | – | – | – | – | – | – | – | – | – | 721000 | – | –
14 | CNC(=O)c1cc(Oc2ccc3cc(C(=O)OC(C)C)sc3c2)ccn1 | 1700 | 1500 | 45700 | 13 | 27 | 31 | 3500 | 6400 | 45000 | 7 | – | – | –
15 | CNC(=O)c1cc(Oc2ccc3ccc(C(=O)OC)cc3c2)ccn1 | 11000 | 2000 | 53500 | 1600 | 4.9 | 27 | 33 | 44 | 33800 | 770 | – | – | –
16 | CCOC(=O)c1ccc2cc(Oc3ccnc(C(=O)NC)c3)ccc2c1 | 2100 | 91 | 35300 | 3.5 | 17 | 390 | 10000 | 410 | 34100 | 83 | – | – | –
17 | CCOC(=O)c1ccc2ccc(Oc3ccnc(C(=O)NC)c3)cc2c1 | 2100 | 270 | 20800 | 48 | 9.9 | 77 | 430 | 9.5 | 13200 | 1400 | – | – | –
18 | CNC(=O)c1cc(Oc2ccc3c(C)c(C(=O)OCC(C)C)sc3c2)ccn1 | 10100 | 1500 | 36600 | 380 | 3.6 | 24 | 96 | 2000 | 28200 | 14 | – | – | –
19 | CNC(=O)c1cc(Oc2ccc3ccc(C(=O)OC(C)C)cc3c2)ccn1 | 1800 | 480 | 13800 | 19 | 7.7 | 29 | 730 | 10 | 8700 | 870 | – | – | –
20 | C#CC[C@@H](C(=O)N[C@H](/C=C/C(=O)OCC)C[C@@H]1CCNC1=O)n1cccc(NC(=O)c2cc(C)on2)c1=O [IMOCITRELVIR] | 45 | – | – | – | – | – | – | – | – | – | > 3000 | 49 | 56
21 | CCOC(=O)c1ccc2ccc(Oc3ccnc(C(=O)NC)c3)cc2n1 | 56600 | 44300 | > 100000 | 1300 | > 1.8 | > 2.3 | > 77 | 1900 | > 100000 | > 53 | – | – | –
22 | CCOC(=O)c1sc2cc(Oc3ccnc(C(=O)NC)c3)ccc2c1Cl | 11700 | 1700 | 46900 | 2700 | 4 | 28 | 17 | > 45600 | 45600 | – | – | – | –
23 | CCOC(=O)c1cc2ccc(Oc3ccnc(C(=O)NC)c3)cc2s1 | 24600 to 58400 | 1200 to 1300 | > 100000 | 19 | > 1.7 | > 77 | > 5300 | 64300 | > 100000 | > 1.6 | – | – | –
24 | CCOC(=O)c1sc2cc(Oc3cccc(C(=O)NC)c3)ccc2c1C | 3400 | 85 | 5100 | 150 | 1.5 | 60 | 34 | 380 | 7700 | 20 | – | – | –
25 | CNC(=O)c1cc(Oc2ccc3c(C)c(C(=O)OCc4ccccc4)sc3c2)ccn1 | > 18800 | 550 | 18800 | 1400 | – | 34 | 13 | 340 | 18100 | 53 | – | – | –
